The text below walks through data of ChEMBL document CHEMBL1153624, “Cyclic phosphoramidates as prodrugs of 2'-C-methylcytidine” (Eur J Med Chem, 2009).

Data set [1] is described as follows: Metabolic stability in sc dosed hamster liver assessed as formation of 2'-C-methylcytidine triphosphate ((2R,3R,4R,5R)-5-(4-amino-2-oxopyrimidin-1(2H)-yl)-3,4-dihydroxy-4-methyltetrahydrofuran-2-yl)methyl tetrahydrogen triphosphate at 1.5 umol after 6 hrs. Type of data set: ADME, organism-based. To be noted: cricetinae, in vivo. The method, boiled down:
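Hamsters received a single subcutaneous dose of compound formulated in PEG. Liver was collected at 6 h and intracellular 2'-C-methylcytidine triphosphate quantified as nmol/g tissue (LLOQ 0.2 nmol/g).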

A further data set deals with Hepatitis C virus. As to the kind of experiment: Antiviral activity against HCV infected in human HuH7 cells by cell-based subgenomic replicon assay. Type of data set: functional, organism-based, Hepacivirus hominis, Huh-7. The method, boiled down: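 HCV subgenomic replicon assay in HUH-7 cells, run in 10% fetal cow serum. Cytotoxicity was read in parallel as the prodrug concentration reducing cell viability by 50%.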

The nature of data set [2]: Cytotoxicity against human HuH7 cells assessed as cell viability. It is filed as cell-based, Huh-7. The method, boiled down:
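Cytotoxicity measured in HUH-7 cells carrying the HCV subgenomic replicon. The value is the prodrug concentration that reduces cell viability by 50%.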

The next data set has as its system Plasma. As to the kind of experiment: Stability in human plasma assessed as 2'-C-methylcytidine triphosphate ((2R,3R,4R,5R)-5-(4-amino-2-oxopyrimidin-1(2H)-yl)-3,4-dihydroxy-4-methyltetrahydrofuran-2-yl)methyl tetrahydrogen triphosphate level. Type of data set: ADME, cell-free. The method, boiled down: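 Prodrug stability was measured in human plasma and scored as the fraction of dose remaining over time: stable; 80% of dose left after 2 h; 30% left after 1 h; 0% left after 18 min.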

Data set [3] is described as follows: Metabolic stability in po dosed hamster liver assessed as 2'-C-methylcytidine triphosphate ((2R,3R,4R,5R)-5-(4-amino-2-oxopyrimidin-1(2H)-yl)-3,4-dihydroxy-4-methyltetrahydrofuran-2-yl)methyl tetrahydrogen triphosphate level at 30.3 umol. It is filed as ADME, organism-based. The note with it: cricetinae, in vivo.

SMILES strings stand for the structures.

The term EC50 denotes the concentration giving half of the maximal effect. A low value points to greater potency. In the case of `CCCCCCOCCOC(=O)[C@H](C)NP1(=O)OC[C@H]2O[C@@H](n3ccc(N)nc3=O)[C@](C)(O)[C@@H]2O1` (stereo partly specified), the Activity in data set [1] was found to be 2.6 nmol/g. This compound registered an EC50 in the data set on Hepatitis C virus (Hepatitis C virus, Huh-7) of 14 µM.
Take `CCOC(=O)[C@H](CC(C)C)NP1(=O)OC[C@H]2O[C@@H](n3ccc(N)nc3=O)[C@](C)(O)[C@@H]2O1` (stereo partly specified): the concentration giving a half-maximal response (EC50) with Hepatitis C virus (Hepatitis C virus, Huh-7) was greater than 50 µM.
With `C[C@H](NP1(=O)OC[C@H]2O[C@@H](n3ccc(N)nc3=O)[C@](C)(O)[C@@H]2O1)C(=O)OC(C)(C)C` (stereo partly specified), the EC50 with Hepatitis C virus (Hepatitis C virus, Huh-7) is greater than 20 µM.
Consider `C[C@H](NP1(=O)OC[C@H]2O[C@@H](n3ccc(N)nc3=O)[C@](C)(O)[C@@H]2O1)C(=O)OC1CCCCCC1` (stereo partly specified), for which, in data set [1], the Activity is on record as 10.3 nmol/g. Further, the EC50 with Hepatitis C virus (Hepatitis C virus, Huh-7) is greater than 10 µM.
As a reminder, the CC50 is the concentration at which the toxic effect on the cells reaches its halfway point. Consider `CCOC(=O)[C@H](C)N[P@]1(=O)OC[C@H]2O[C@@H](n3ccc(N)nc3=O)[C@](C)(O)[C@@H]2O1`, for which the half-maximal cytotoxic concentration (CC50) in data set [2] is greater than 100 µM. In addition, the EC50 in the data set on Hepatitis C virus (Hepatitis C virus, Huh-7) worked out at 4 µM.
For `CCC(CC)COC(=O)[C@H](C)NP1(=O)OC[C@H]2O[C@@H](n3ccc(N)nc3=O)[C@](C)(O)[C@@H]2O1` (stereo partly specified), in data set [1], the Activity is listed as 8.9 nmol/g. This compound also returned an EC50 in the data set on Hepatitis C virus (Hepatitis C virus, Huh-7) greater than 20 µM.
`CCOC(=O)[C@H](C)N[P@@]1(=O)OC[C@H]2O[C@@H](n3ccc(N)nc3=O)[C@](C)(O)[C@@H]2O1`: the CC50 in data set [2] is greater than 100 µM. In addition, the EC50 in the data set with Hepatitis C virus (Hepatitis C virus, Huh-7) was greater than 20 µM.
`CCOC(=O)[C@H](CC)NP1(=O)OC[C@H]2O[C@@H](n3ccc(N)nc3=O)[C@](C)(O)[C@@H]2O1` (stereo partly specified) gave an EC50 in the data set with Hepatitis C virus (Hepatitis C virus, Huh-7) of 5.6 µM. For the same compound, the Stability entry in the data set on Plasma is on record as “Stable”. The Activity in data set [3] is recorded as less than 0.2 nmol/g.
The compound `CCC[C@H](NP1(=O)OC[C@H]2O[C@@H](n3ccc(N)nc3=O)[C@](C)(O)[C@@H]2O1)C(=O)OCC` (mixture of isomers) displayed an EC50 in the data set with Hepatitis C virus (Hepatitis C virus, Huh-7) greater than 20 µM.
Still for that read-out and setting: the result for `C[C@H](NP1(=O)OC[C@H]2O[C@@H](n3ccc(N)nc3=O)[C@](C)(O)[C@@H]2O1)C(=O)OC1CCCC1` (mixture of isomers) reads greater than 20 µM; that for `CC(C)CCOC(=O)[C@H](C)NP1(=O)OC[C@H]2O[C@@H](n3ccc(N)nc3=O)[C@](C)(O)[C@@H]2O1` (stereo in doubt), greater than 20 µM.
Turning to `CCCCOC(=O)[C@H](C)NP1(=O)OC[C@H]2O[C@@H](n3ccc(N)nc3=O)[C@](C)(O)[C@@H]2O1` (stereo in doubt; 10 F.E.), the EC50 in the data set on Hepatitis C virus (huh-7) is greater than 20 µM.
For `CCCCOC(=O)[C@H](C)NP1(=O)OC[C@H]2O[C@@H](n3ccc(N)nc3=O)[C@](C)(O)[C@@H]2O1` (stereo in doubt; 10 S.E.), the EC50 with Hepatitis C virus (Hepatitis C virus, Huh-7) turned out to be 15 µM.
With `CCCCCCCOC(=O)[C@H](C)NP1(=O)OC[C@H]2O[C@@H](n3ccc(N)nc3=O)[C@](C)(O)[C@@H]2O1` (stereo in doubt; 12 F.E.), in the data set on Hepatitis C virus (huh-7), the midpoint of the response, the EC50, lay at 15 µM.
Turning to `CCCCCCCOC(=O)[C@H](C)NP1(=O)OC[C@H]2O[C@@H](n3ccc(N)nc3=O)[C@](C)(O)[C@@H]2O1` (stereo in doubt; 12 S.E.), the Activity in data set [1] was determined as 5.9 nmol/g. This compound registered an EC50 in the data set on Hepatitis C virus (Hepatitis C virus, Huh-7) of 10.5 µM.
As to `C[C@H](NP1(=O)OC[C@H]2O[C@@H](n3ccc(N)nc3=O)[C@](C)(O)[C@@H]2O1)C(=O)OC1CCCCC1` (stereo in doubt; 14 F.E.), the EC50 in the data set on Hepatitis C virus (Hepatitis C virus, Huh-7) is greater than 20 µM.
`COCCCOC(=O)[C@H](C)NP1(=O)OC[C@H]2O[C@@H](n3ccc(N)nc3=O)[C@](C)(O)[C@@H]2O1` (stereo in doubt; 16 F.E.) gave an EC50 with Hepatitis C virus (huh-7) greater than 20 µM.
`COCCCOC(=O)[C@H](C)NP1(=O)OC[C@H]2O[C@@H](n3ccc(N)nc3=O)[C@](C)(O)[C@@H]2O1` (stereo in doubt; 16 S.E.) came in with an EC50 with Hepatitis C virus (Hepatitis C virus, Huh-7) of 28 µM.
Compound `CCCC(CCC)COC(=O)[C@H](C)NP1(=O)OC[C@H]2O[C@@H](n3ccc(N)nc3=O)[C@](C)(O)[C@@H]2O1` (stereo in doubt; 20 F.E.) had an EC50 in the data set with Hepatitis C virus (huh-7) greater than 20 µM.
`CCCC(CCC)COC(=O)[C@H](C)NP1(=O)OC[C@H]2O[C@@H](n3ccc(N)nc3=O)[C@](C)(O)[C@@H]2O1` (stereo in doubt; 20 S.E.) showed an EC50 in the data set with Hepatitis C virus (Hepatitis C virus, Huh-7) of 14 µM.
On to `CC(C)[C@H](N)C(=O)O[C@@H]1[C@@H](CO)O[C@@H](n2ccc(N)nc2=O)[C@]1(C)O` [VALOPICITABINE], for which the Activity in data set [1] was less than 0.2 nmol/g. For the same compound, in data set [2], the CC50 was greater than 100 µM. The compound further displayed an EC50 in the data set with Hepatitis C virus (Hepatitis C virus, Huh-7) of 7.6 µM.
